What was measured:
[1] = system: CCRF-CEM; assay: Antiproliferative activity against human CEM cells after 48 hrs by SRB assay; type: functional, cell-based
Method in brief: (§1)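 Cells grown in RPMI with 10% fetal calf serum at 37 °C, 5% CO2, replated 24 h before use, >90% trypan blue viability. DMSO stocks (1 mg/ml) diluted in medium; 48 h exposure at 37 °C, triplicate wells, concentrations up to 250 µM. Fixed with cold TCA, SRB stained, dye solubilized in 10 mM Tris pH 10.5, A570. Percent inhibition calculated versus untreated cells after subtracting cell-free blanks.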

[2] = system: MCF7; assay: Antiproliferative activity against human MCF7 cells after 48 hrs by SRB assay; type: functional, cell-based; method in brief: as §1
[3] = Cytotoxicity against human MCF12A cells after 48 hrs by SRB assay; type: cell-based, MCF-12A; method in brief: as §1
[4] = system: CCRF-CEM; assay: Antiproliferative activity against human CEM cells at 250 uM after 48 hrs by SRB assay; type: functional; method in brief: as §1
[5] = system: MCF7; assay: Antiproliferative activity against human MCF7 cells at 250 uM after 48 hrs by SRB assay; type: functional, cell-based; details: for inhibition at 250 µM: Homo sapiens, MCF7, 48 h; method in brief: as §1
[6] = Cytotoxicity against human MCF12A cells at 250 uM after 48 hrs by SRB assay; type: cell-based, MCF-12A; details: read-out: INH; method in brief: as §1
[7] = system: CCRF-CEM; assay: Cytotoxicity against human CEM cells assessed as viable cells at 120 uM after 24 hrs by Annexin-V-FITC and porpidium iodide staining based flow cytometry; type: functional; details: read-out: Activity
Method in brief: (§2)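 CEM cells at 10⁶/ml incubated 24 h at 37 °C with 120 µM agent from fresh DMSO stocks. Cells then washed in ice-cold PBS and taken into binding buffer (10 mM HEPES, 140 mM NaCl, 2.5 mM CaCl2). Annexin V-FITC and PI were added for 15 min in the dark at ambient temperature. Flow cytometry read 520/620 nm, gated on forward scatter to remove debris, counting 10,000 cells. Three experiments.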

[8] = system: CCRF-CEM; assay: Cytotoxicity against human CEM cells assessed as early apoptotic cells at 120 uM after 24 hrs by Annexin-V-FITC and porpidium iodide staining based flow cytometry; type: functional; method in brief: as §2
[9] = system: CCRF-CEM; assay: Cytotoxicity against human CEM cells assessed as late apoptotic/necrotic cells at 120 uM after 24 hrs by Annexin-V-FITC and porpidium iodide staining based flow cytometry; type: functional; method in brief: as §2
[10] = Homo sapiens, CCRF-CEM, 48 h, read-out: IC50
[11] = Homo sapiens, MCF7, 48 h, read-out: IC50
[12] = Homo sapiens, MCF-12A, 48 h, read-out: IC50

## COC(=O)C[C@H](O)[C@@H]1O[C@@H](c2ccccc2)[C@@H](O)[C@@H]1O
[1]; ccrf-cem
  IC50: Not Active
[2]; mcf7
  IC50: Not Active
[3]; mcf-12a
  IC50: Not Active
[4]
  inhibition at 250 µM: < 50%
[5]
  inhibition at 250 µM: < 50%
[6]
  cytotoxicity at 48 h, 250 µM: < 50%

## O=C1C[C@@H](O)[C@@H]2O[C@H](c3ccccc3)[C@@H](O)[C@@H]2O1
[1]; ccrf-cem
  IC50: Not Active
[2]; mcf7
  IC50: Not Active
[3]; mcf-12a
  IC50: Not Active
[4]
  inhibition at 250 µM: < 50%
[5]; mcf7
  Inhibition: < 50%
[6]
  cytotoxicity at 48 h, 250 µM: < 50%

## COC(=O)C[C@H](O)[C@H]1O[C@@H](c2ccccc2)[C@H](O)[C@H]1O
[1]; ccrf-cem
  IC50: Not Active
[2]; mcf7
  IC50: Not Active
[3]; mcf-12a
  IC50: Not Active
[4]
  inhibition at 250 µM: < 50%
[5]
  inhibition at 250 µM: < 50%
[6]
  cytotoxicity at 48 h, 250 µM: < 50%

## COC(=O)C[C@H](O)[C@@H]1O[C@@H](c2ccccc2)[C@H](O)[C@@H]1O
[1]; ccrf-cem
  IC50: Not Active
[2]; mcf7
  IC50: Not Active
[3]; mcf-12a
  IC50: Not Active
[4]
  inhibition at 250 µM: < 50%
[5]
  inhibition at 250 µM: < 50%
[6]
  cytotoxicity at 48 h, 250 µM: < 50%

## COC(=O)C[C@@H](O)[C@@H]1O[C@H](c2ccccc2)[C@@H](O)[C@@H]1O (mixture of isomers)
[1]; ccrf-cem
  IC50: Not Active
[2]; mcf7
  IC50: Not Active
[3]; mcf-12a
  IC50: Not Active
[4]
  inhibition at 250 µM: < 50%
[5]
  inhibition at 250 µM: < 50%
[6]
  cytotoxicity at 48 h, 250 µM: < 50%

## O=C1C=C[C@@H]2O[C@H](c3ccccc3)[C@@H](O)[C@@H]2O1 [ALTHOLACTONE]
[7]
  viability at 120 µM: 19%
[1]; [10]
  IC50: 19 µM
[8]
  Activity: 33%
[2]; [11]
  IC50: 124 µM
[3]; [12]
  IC50: 120 µM
[9]
  Activity: 19%

## O=C1C=C[C@H]2O[C@@H](c3ccccc3)[C@H](O)[C@H]2O1 [ENT-ALTHOLACTONE]
[7]
  viability at 120 µM: 19%
[1]; [10]
  IC50: 24 µM
[8]
  Activity: 10%
[2]; [11]
  IC50: 100 µM
[3]; [12]
  IC50: 110 µM
[9]
  Activity: 40%

Source: ChEMBL document CHEMBL1159063, “Apoptotic activities in closely related styryllactone stereoisomers toward human tumor cell lines: Investigation of synergism of styryllactone-induced apoptosis with TRAIL” (Bioorg Med Chem, 2010)
